{"source": "paper PMC7172891", "about": "(Peptides, 2008)", "key": {"[1]": {"tested_on": "HSV-1", "experiment": "HSV-1 virus entry assay: plaque inhibition on Vero cells", "format": "cell-based", "conditions": "for inhibition of HSV-1 infectivity, cell pre-exposure: peptide 250 μM, Vero cells treated with peptide before viral challenge; for activity in dose-dependent inhibition assay of HSV entry: co-treatment, up to 500 μM, Vero cells"}, "[2]": {"conditions": "PC/Chol (1:1) LUV, probe dilution assay; cited from earlier work"}, "[3]": {"tested_on": "HIV-1", "conditions": "cited from earlier work"}, "[4]": {"tested_on": "parainfluenza-2 virus (PIV-2)", "experiment": "Inhibition of PIV-2 infectivity, co-exposure mode", "format": "cell-based", "conditions": "peptide 250 and 500 μM", "how_it_was_run": "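Co-exposure: cells and virus inoculum incubated together with peptide for 45 min at 37 °C. Non-penetrated virus inactivated with low-pH citrate buffer. Cells then held 48 h at 37 °C in DMEM with CMC, and plaques counted. Run in triplicate. Percent inhibition calculated against no-peptide control, with standard deviations; scrambled peptides run in parallel.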"}, "[5]": {"experiment": "Circular dichroism: helix content and oligomeric state", "format": "physicochemical", "conditions": "for ratio θ222/θ208 (monomer about 0.8, oligomer above 1.0) / percentage of helix (CD, ellipticity at 222 nm): peptide 20 μM", "how_it_was_run": "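CD spectra at room temperature in 1.0 or 0.1 cm quartz cells. Peptide 20 μM titrated in varying % TFE; 5–200 μM series in buffer, 20% TFE and […]. For lipid samples, peptide in TFE was mixed with lipid in chloroform, dried, lyophilised and rehydrated in water to 0.9 mM final lipid. Scans averaged (three, 260–195 nm), blank-corrected, converted to MRE.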"}, "[6]": {"experiment": "Native gel electrophoresis: oligomeric state of peptides", "format": "physicochemical", "conditions": "without SDS and with 4 mM and 5 mM SDS", "how_it_was_run": "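Peptide solution (1 mM in phosphate buffer pH 7.3, before mixing) incubated alone or with 4 or 5 mM SDS for 5 min at 25 °C. Non-denaturing PAGE with 4% stacking and 12% separating gel, run 2.5 h at constant 30 mA. Bands visualised with Coomassie R-250.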"}, "[7]": {"experiment": "Solubility / precipitation observations", "format": "physicochemical"}}, "data": [{"substance": "AAHLIDALYAEFLGGRVLTTPVVHRALFYASAVLRQPFLAGVPSA [gH493–537]", "values": [{"measurement": "inhibition of HSV-1 infectivity, post-exposure treatment", "setting": "[1]; peptide 250 μM added after 45 min infection of Vero cells", "value": "not active"}, {"measurement": "inhibition of HSV-1 infectivity, cell pre-exposure", "setting": "[1]", "value": "not active"}, {"measurement": "ability to induce fusion of vesicles (lipid mixing), previously reported", "setting": "[2]", "value": "able to induce fusion"}]}, {"substance": "Enfuvirtide", "values": [{"measurement": "inhibition of HIV-1", "setting": "[3]", "value": "active at low nanomolar concentration"}]}, {"substance": "GLASTLTRWAHYNALIRAF [gH626–644]", "values": [{"measurement": "effect on parainfluenzavirus-2 (PIV-2) infectivity", "setting": "[4]", "value": "none of these peptides exerted any significant effect"}, {"measurement": "ratio θ222/θ208 (monomer about 0.8, oligomer above 1.0)", "setting": "[5]; 20% TFE, TFE titration", "value": "approximately 1.05"}, {"measurement": "helicity (CD, ellipticity at 222 nm)", "setting": "[5]; 20% TFE, peptide 5 μM", "value": "about 19%"}, {"measurement": "percentage of helix (CD, ellipticity at 222 nm)", "setting": "[5]; 20% TFE, room temperature", "value": 27, "unit": "%"}, {"measurement": "ratio θ222/θ208 over peptide concentration", "setting": "[5]; 20% TFE, peptide 5–200 μM", "value": "around 1"}, {"measurement": "concentration at which the peptide already oligomerises (CD)", "setting": "[5]; CD data", "value": 50, "unit": "µM"}, {"measurement": "conformation in buffer solution (CD)", "setting": "[5]; buffer solution, spectra unaltered over 5–200 μM", "value": "random coil conformation"}, {"measurement": "ratio θ222/θ208 (monomer about 0.8, oligomer above 1.0)", "setting": "[5]; higher percentages of TFE", "value": 0.76}, {"measurement": "percentage of helix (CD, ellipticity at 222 nm)", "setting": "[5]; increasing (higher) concentrations of TFE", "value": "approximately 35%"}, {"measurement": "oligomer order in NATIVE-PAGE", "setting": "[6]", "value": "forms higher order oligomers compared to gH493–512"}, {"measurement": "inhibition of HSV-1 infectivity, cell pre-exposure", "setting": "[1]", "value": "partially inhibit viral entry"}, {"measurement": "precipitation in inhibition experiments", "setting": "[7]; 500 μM", "value": "probably indicating a precipitation of the peptide at this concentration"}, {"measurement": "precipitation / macroscopic aggregation", "setting": "[7]; in presence of membranes, concentrations assayed in CD studies (5–200 μM)", "value": "did not precipitate or otherwise form macroscopic aggregates"}, {"measurement": "ability to induce fusion of vesicles (lipid mixing), previously reported", "setting": "[2]", "value": "able to induce fusion"}]}, {"substance": "TWLATRGLLRSPGRYVYFSPSASTWPVGIWTTGELVLGCDAAL [gH220–262]", "values": [{"measurement": "activity in dose-dependent inhibition assay of HSV entry", "setting": "[1]", "value": "non-significant activity"}, {"measurement": "ability to induce fusion of vesicles (lipid mixing), previously reported", "setting": "[2]", "value": "able to induce fusion"}]}, {"substance": "RLTGLLATSGFAFVNAAHANGAVCLSDLLGFLAHSRALAG [gH381–420]", "values": [{"measurement": "activity in dose-dependent inhibition assay of HSV entry", "setting": "[1]", "value": "non-significant activity"}, {"measurement": "ability to induce fusion of vesicles (lipid mixing), previously reported", "setting": "[2]", "value": "able to induce fusion"}]}]}
